# RAD54 branch – inhibitors of human RAD54 branch migration, primary screen, biochemical, fluorescence, single point; 0.14% of 360,000 active; inhibition, % at 10.4 µM; DNA repair and recombination protein RAD54-like (Homo sapiens), Q92698; RAD54 Holliday junction branch migration, FAM/BHQ fluorescence;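 active = mean normalized replicate activity at least 40 and at least half of replicates scoring 40 or more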;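 note: inhibitors cause a drop in the FAM fluorescence signal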
# Target sequence (Q92698 whole entry, looked up): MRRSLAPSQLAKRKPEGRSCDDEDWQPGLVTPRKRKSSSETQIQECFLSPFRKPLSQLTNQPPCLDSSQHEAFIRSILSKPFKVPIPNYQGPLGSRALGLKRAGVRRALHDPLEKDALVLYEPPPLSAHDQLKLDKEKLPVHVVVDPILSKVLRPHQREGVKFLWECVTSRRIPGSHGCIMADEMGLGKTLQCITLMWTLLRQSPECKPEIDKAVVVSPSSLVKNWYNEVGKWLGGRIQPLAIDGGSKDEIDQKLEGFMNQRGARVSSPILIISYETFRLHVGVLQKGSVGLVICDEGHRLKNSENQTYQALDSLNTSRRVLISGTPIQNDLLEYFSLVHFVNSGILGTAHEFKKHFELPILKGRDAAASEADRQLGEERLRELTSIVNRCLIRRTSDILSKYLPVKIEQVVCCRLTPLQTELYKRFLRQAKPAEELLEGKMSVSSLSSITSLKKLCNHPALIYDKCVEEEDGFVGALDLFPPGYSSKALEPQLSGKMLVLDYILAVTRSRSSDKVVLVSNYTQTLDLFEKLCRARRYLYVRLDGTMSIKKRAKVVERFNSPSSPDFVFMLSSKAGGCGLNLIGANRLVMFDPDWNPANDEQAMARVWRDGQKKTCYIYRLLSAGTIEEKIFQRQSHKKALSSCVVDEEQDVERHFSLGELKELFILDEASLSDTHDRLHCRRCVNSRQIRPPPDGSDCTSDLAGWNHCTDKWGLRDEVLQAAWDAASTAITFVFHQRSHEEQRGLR
# RAD52 inh – RAD52 DNA annealing inhibitors, primary screen, biochemical, FRET, single point, set 2; DNA repair protein RAD52 homolog (Homo sapiens), P43351; recombinant RAD52 DNA annealing, FRET fluorescence; inhibition, % at 18.7 µM; 0.46% of 360,000 active; AID 651710, 2012;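 active = every replicate showing at least 50% inhibition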
# PAX8 reporter – inhibitors of PAX8-driven TPO luciferase reporter, primary screen, RMG-I cells, single concentration. SteadyGlo, 24 h. AID 652154, 2013. 1.2% of 360,000 active. inhibition, % at 12.6 µM;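 active = mean replicate inhibition at least 60% with every replicate also reaching 60%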;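 note: luciferase light reporting Pax8 driven TPO promoter activity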
# FN deposition inh – inhibitors of fibronectin matrix deposition, primary screen, AH1F cells, Alexa488-fibronectin fluorescence, plate reader. AH1F fibroblasts, overnight. inhibition, % at 12.6 µM. 0.086% of 350,000 active;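 active = mean inhibition across replicates of 30% or more, regardless of how many single replicates reach that level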
#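 Material – AH1F fibroblast monolayer, labelled fibronectin deposition · Reagent – labelled fibronectin 24 nM · Timing – 1 h adhesion, overnight exposure · Measured by – fluorescence at 485 nm excitation, 525 nm emission · Read-out – inhibition of fibronectin deposition signal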
# Numbers stand for hits; – = inactive; ? = inconclusive; · = no result given. This is a sample that favours compounds with a hit; in the whole collection about 1.3% have one here.
SMILES,RAD54 branch,RAD52 inh,PAX8 reporter,FN deposition inh
C=CCNC(=O)C12CCC(C)(C(=O)C1Br)C2(C)C (centres undefined),–,·,–,–
C[C@H](CO)N1C[C@H](C)[C@H](CN(C)Cc2ccc(-c3ccccc3)cc2)Oc2ccc(NS(=O)(=O)c3ccc(F)cc3)cc2CC1=O,·,·,113,·
CN1C(=O)c2cc(NC(=O)c3cccc(Cl)c3)ccc2OC[C@@H]2O[C@H](CC(=O)NC3CCCCC3)CC[C@@H]21,–,·,76,–
O=C1c2ccccc2C(=O)c2c(NCc3cccnc3)cccc21,–,·,–,–
COc1ccc(/C=C/C(=O)c2ccc([N+](=O)[O-])o2)cc1,–,–,–,–
COc1ccc(C(=O)NCC(=O)N/N=C/c2ccco2)cc1OC,–,–,–,–
C[C@H](CO)N1C[C@H](C)[C@@H](CN(C)Cc2ccc(C(F)(F)F)cc2)OCCCC[C@H](C)Oc2ccc(NS(=O)(=O)c3ccc(Cl)cc3)cc2C1=O,–,–,99.4,–
CCN1CCN(Cc2ccc(NC(=O)c3cc(NC(=O)c4cc(-c5ccc(OC)cc5)n[nH]4)cc(OC)c3)cc2C(F)(F)F)CC1,–,–,?,–
C[C@@H]1CCCCO[C@H](CN(C)C(=O)Nc2ccc(C(F)(F)F)cc2)[C@@H](C)CN([C@H](C)CO)C(=O)c2cc(NS(=O)(=O)c3ccc(Cl)cc3)ccc2O1,–,–,–,·
Cc1nc2cc(NS(=O)(=O)c3cccc(F)c3)ccc2s1,·,–,–,–
Cc1ccccc1Cn1ccc(NC(=O)c2nn(C)cc2[N+](=O)[O-])n1,·,–,72,–
COc1ccc(Cl)cc1S(=O)(=O)N1CCC(C(=O)NC2CC2)CC1,–,–,–,·
CCOc1cc(N2CCC(O)CC2)ccc1Nc1ncc2c(n1)N(C)c1ccccc1C(=O)N2C,·,–,–,–
C[C@@H]1CN([C@@H](C)CO)S(=O)(=O)c2ccc(C#Cc3ccc(F)cc3)cc2O[C@@H]1CN(C)C(=O)NC1CCCCC1,–,–,85,–
Cc1ccc(C)c(Cn2c3ccccc3c3cnn(CC(=O)NCCCN4CCCCC4)c(=O)c32)c1,–,–,–,–
COc1ccccc1-c1cc2nc(-c3ccccc3)cc(N3CCN(C(=O)c4ccco4)CC3)n2n1,–,–,86,–
O=C(C1CCN(S(=O)(=O)c2cc(Cl)ccc2Cl)CC1)N1CCCC1,–,–,–,–
Cc1ccc(CCNC(=O)CN2CCN(Cc3ccccc3F)C2=O)cc1,–,·,·,·
CCOC(=O)c1csc(NC(=O)CCS(=O)(=O)c2ccc(Cl)cc2)n1,–,–,84,–
Cc1cccc(C)c1NC(=O)CCCSc1nnc(-c2ccc(Cl)cc2)n1-c1ccccc1,·,–,–,–
CCN(c1ccccc1)S(=O)(=O)c1cc(OC)ccc1OC,–,·,·,–
O=C(O)C1CC=CCC1C(=O)NCCc1csc(-c2ccccc2)n1 (centres undefined),–,–,–,–
O=C(c1ccc(F)cc1)N1CC(=O)N2[C@H](CO)[C@H](c3ccc(/C=C/c4ccccc4)cc3)[C@@H]2C1,·,–,–,·
COc1ccc2c3c([nH]c2c1)[C@@H](CO)N(C(=O)CN(C)C)CC31CN(Cc2ccccc2)C1,·,60,·,·
CCOc1ccc(NC(=O)c2ccc(CNc3c(NC4CCCCC4)c(=O)c3=O)cc2)cc1,–,–,–,33
SMILES,RAD54 branch,RAD52 inh,PAX8 reporter,FN deposition inh
O=C(CCl)N(C/C=C/c1ccccc1)c1ccc2c(c1)OCCO2,·,–,84.2,–
Cc1ccc(C(=O)N/C(=C\c2cccs2)c2nc3ccccc3[nH]2)cc1,·,–,–,–
COc1ccc(CN2CC(=O)N(c3cccc(Cl)c3)C2=S)cc1OC,–,–,–,–
CSc1sccc1/C=N/NC(=O)c1ccncc1,–,–,–,–
O=C(C[C@H]1CC[C@@H]2[C@H](COC[C@H](O)CN2S(=O)(=O)c2ccccc2)O1)NCC1CCCCC1,–,55,–,–
OC[C@@H]1[C@H](c2ccc(/C=C/c3ccccc3)cc2)[C@H]2CN(Cc3cccnc3)CCCCN12,–,59.3,–,·
CC(C)N(C(=O)[C@H]1C[C@H](CC(=O)NCC23CC4CC(CC(C4)C2)C3)C(=O)N2CCc3c([nH]c4ccc(Cl)cc34)[C@]12C)C(C)C,–,–,66.6,–
O=C(Nc1ccc(Cl)c(Cl)c1)N[C@@H]1CC[C@H](CCn2cc(C3CCCCC3)nn2)O[C@H]1CO,–,–,113.2,–
Cn1c2cc(Br)sc2c2cnn(Cc3ccc(F)cc3F)c(=O)c21,–,–,–,–
CCc1ccc(C(=O)N2CCN(c3ccc(NC(=O)c4ccco4)cc3)CC2)cc1,–,–,–,·
O=C(c1ccoc1)N1CCN(c2cc(-c3ccco3)nc3cc(-c4ccccc4)nn23)CC1,–,–,–,–
Cc1cc(C)cc(OCCCN2CCC(C(O)(c3ccccc3)c3ccccc3)CC2)c1,·,–,–,–
N#C[C@H]1[C@H](c2ccc(C#CC3CCCCC3)cc2)[C@H](CO)N1C(=O)Nc1ccc(F)cc1,·,–,92,–
COC(=O)CCC(=O)Nc1ccc(NC(C)=O)cc1,–,·,–,–
CSc1nc(N)nc(SCC(=O)c2ccc(C)cc2)c1C#N,–,·,·,·
Cc1ccc(O)c(-c2cc(-c3cccc(Br)c3)n[nH]2)c1,–,–,–,36.8
O=C(CCCN1C(=O)/C(=C/c2ccccc2OC(F)F)SC1=S)Nc1cccnc1,–,–,98,–
COc1ccc(/C=N/NC(=O)Nc2cccc3nsnc23)cc1OC,·,–,86.3,–
C[C@H](CO)N1C[C@H](C)[C@@H](CN(C)C(=O)C2CCCCC2)OCCCC[C@H](C)Oc2ccc(NS(=O)(=O)c3ccc(Cl)cc3)cc2C1=O,–,–,88,–
CN(C(=O)COC(=O)C1CCN(S(=O)(=O)c2ccc(Cl)cc2)CC1)C1CCS(=O)(=O)C1 (centres undefined),–,–,–,–
COc1cc(C(=O)c2cc3c(cc2C)OCO3)cc(OC)c1OC,–,–,84,–
C[C@@H]1CCCCO[C@@H](CN(C)Cc2ccc(C(=O)O)cc2)[C@@H](C)CN([C@H](C)CO)C(=O)c2cc(NC(=O)c3ccncc3)ccc2O1,–,76,–,·
COc1ccc(NC(=O)Nc2ccc3c(c2)C(=O)N([C@@H](C)CO)C[C@H](C)[C@H](CN(C)Cc2ccccc2)OCCCC[C@H](C)O3)cc1,–,56.8,–,–
O=C(COC(=O)c1ccco1)NCc1cccs1,–,·,·,·
CN(c1ccc(C(=O)NCCSCc2ccco2)cc1)S(C)(=O)=O,–,·,·,·

# Assay outcomes: PubChem, Broad Institute
